Measurements: ChEMBL document CHEMBL3804803, “Pyrrolopyrimidine Derivatives as Novel Inhibitors of Multidrug Resistance-Associated Protein 1 (MRP1, ABCC1)” (J Med Chem, 2016)

Columns and labels:
[1] = Inhibition of P-gp in human A2780/ADR cells after 30 mins by calcein AM accumulation assay; format: cell-based; details: 0.5 h
[2] = target: T1, Multidrug resistance-associated protein 1 (Homo sapiens, UniProt P33527); test: Inhibition of MRP1 in human H69AR cells incubated for 20 mins measured every 60 seconds by calcein-AM accumulation assay
BCRP (ABCG2) = target: T2, BCRP (ABCG2) (Homo sapiens, UniProt Q9UNQ0); test: Inhibition of BCRP (unknown origin) expressed in MDCK2 cells assessed as pheophorbide A accumulation at 10 uM preincubated for 20 mins measured after 120 mins by flow cytometry; format: cell-based, MDCK-II; details: MDCK2 cells expressing BCRP, probe pheophorbide A
T2 sequence (Q9UNQ0 whole entry): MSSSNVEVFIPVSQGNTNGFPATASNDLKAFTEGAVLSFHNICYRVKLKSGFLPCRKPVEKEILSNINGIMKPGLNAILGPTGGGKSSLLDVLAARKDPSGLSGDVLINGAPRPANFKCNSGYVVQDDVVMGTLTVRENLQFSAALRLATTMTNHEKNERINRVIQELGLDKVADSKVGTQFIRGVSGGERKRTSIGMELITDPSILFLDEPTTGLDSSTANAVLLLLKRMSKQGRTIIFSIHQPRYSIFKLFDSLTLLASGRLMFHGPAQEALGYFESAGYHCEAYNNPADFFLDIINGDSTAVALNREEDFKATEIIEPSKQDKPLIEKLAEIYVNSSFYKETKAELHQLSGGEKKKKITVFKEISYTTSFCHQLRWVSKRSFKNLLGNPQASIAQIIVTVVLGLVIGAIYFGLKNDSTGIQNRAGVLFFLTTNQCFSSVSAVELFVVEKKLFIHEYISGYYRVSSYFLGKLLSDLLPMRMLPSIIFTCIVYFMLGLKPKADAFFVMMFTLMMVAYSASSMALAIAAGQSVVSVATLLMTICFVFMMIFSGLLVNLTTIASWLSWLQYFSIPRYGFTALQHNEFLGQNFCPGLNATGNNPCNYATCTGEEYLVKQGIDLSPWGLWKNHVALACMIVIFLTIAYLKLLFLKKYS
In short: (§1)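 MDCK II BCRP cells (GFP detected in FL1 to monitor BCRP expression), about 45,000 per well. Preincubated 20 min at 37 °C, 5% CO2 with compound (1–100 µM solutions, 20 µL into 200 µL final volume). Pheophorbide A added (20 µL of 5 µM solution) for 120 min to reach steady state. Cells resuspended, then flow cytometry: 488 nm excitation, FL3 ≥670 nm. […] The four-parameter logistic top was constrained to Ko143; ≥3 experiments in duplicate.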

[3] = target: T1, Multidrug resistance-associated protein 1; test: Inhibition of MRP1 in human H69AR cells assessed as daunorubicin accumulation preincubated for 15 mins measured after 180 mins by flow cytometry; format: cell-based
In short: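 H69 AR cells, about 60,000 per well in culture medium. Preincubated 15 min with compound diluted in unsupplemented medium, then daunorubicin added (20 µL of 30 µM solution). Held 180 min at 37 °C, 5% CO2, protected from light, to reach steady state. Cells resuspended; flow cytometry with 488 nm excitation, FL3 ≥670 nm. IC50 from four-parameter logistic with variable Hill slope; ≥3 independent experiments in duplicate.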

Homo sapiens = species: Homo sapiens; test: Inhibition of P-gp (unknown origin) at 10 uM after 30 mins by calcein AM accumulation assay
[4] = Cytotoxicity against human H69AR cells overexpressing MRP1 assessed as reduction in cell viability at 10 uM after 72 hrs by MTT assay; format: cell-based; details: for Activity: h69ar, 72 h, 10 µM
In short: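 H69 AR cells, about 20,000 per well, 72 h at 37 °C in humidified CO2 with compound at 10 µM. MTT (5 mg/mL, 20 µL) added for 1 h, then DMSO solubilization and absorbance 570 nm with 690 nm background. Viability scaled between plain medium (100%) and 10% DMSO (0%). ≥3 independent experiments in duplicate.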

[5] = Cytotoxicity against human H69AR cells overexpressing MRP1 assessed as growth inhibition after 72 hrs by MTT assay; format: cell-based
In short: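 H69 AR cells, about 20,000 per well, exposed 72 h at 37 °C in humidified CO2 to test compound diluted in culture medium (100 nM to 100 µM solutions, 20 µL added to 180 µL cells). Then MTT (5 mg/mL, 20 µL) for 1 h, formazan taken up in DMSO, absorbance 570 nm minus 690 nm. Plain medium set 100% viability, 10% DMSO 0%. GI50 from variable-slope nonlinear fit; ≥3 independent experiments in duplicate.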

[6] = target: T3, Broad substrate specificity ATP-binding cassette transporter ABCG2 (Homo sapiens, UniProt Q9UNQ0); test: Inhibition of BCRP (unknown origin) expressed in MDCK2 cells assessed as pheophorbide A accumulation preincubated for 20 mins measured after 120 mins by flow cytometry; format: cell-based, MDCK-II; in short: as §1
T3 sequence (Q9UNQ0 whole entry): T2 sequence (Q9UNQ0 whole entry)

[7] = target: T1, Multidrug resistance-associated protein 1; test: Inhibition of MRP1 in human H69AR cells incubated for 20 mins measured […] by calcein-AM accumulation assay; format: cell-based
In short: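 H69 AR cells, about 60,000 per well in Krebs-HEPES buffer pH 7.4. Incubated 20 min at 37 °C, 5% CO2 with compound (100 nM–100 µM solutions, 20 µL in 200 µL final volume). Calcein AM then added (20 µL of 3.125 µM). Fluorescence (ex 485/em 520 nm, 37 °C) read every 60 s. Slope between min 5 and 30 plotted against log concentration; four-parameter logistic fit; ≥3 experiments in duplicate.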

T1 sequence (P33527 whole entry): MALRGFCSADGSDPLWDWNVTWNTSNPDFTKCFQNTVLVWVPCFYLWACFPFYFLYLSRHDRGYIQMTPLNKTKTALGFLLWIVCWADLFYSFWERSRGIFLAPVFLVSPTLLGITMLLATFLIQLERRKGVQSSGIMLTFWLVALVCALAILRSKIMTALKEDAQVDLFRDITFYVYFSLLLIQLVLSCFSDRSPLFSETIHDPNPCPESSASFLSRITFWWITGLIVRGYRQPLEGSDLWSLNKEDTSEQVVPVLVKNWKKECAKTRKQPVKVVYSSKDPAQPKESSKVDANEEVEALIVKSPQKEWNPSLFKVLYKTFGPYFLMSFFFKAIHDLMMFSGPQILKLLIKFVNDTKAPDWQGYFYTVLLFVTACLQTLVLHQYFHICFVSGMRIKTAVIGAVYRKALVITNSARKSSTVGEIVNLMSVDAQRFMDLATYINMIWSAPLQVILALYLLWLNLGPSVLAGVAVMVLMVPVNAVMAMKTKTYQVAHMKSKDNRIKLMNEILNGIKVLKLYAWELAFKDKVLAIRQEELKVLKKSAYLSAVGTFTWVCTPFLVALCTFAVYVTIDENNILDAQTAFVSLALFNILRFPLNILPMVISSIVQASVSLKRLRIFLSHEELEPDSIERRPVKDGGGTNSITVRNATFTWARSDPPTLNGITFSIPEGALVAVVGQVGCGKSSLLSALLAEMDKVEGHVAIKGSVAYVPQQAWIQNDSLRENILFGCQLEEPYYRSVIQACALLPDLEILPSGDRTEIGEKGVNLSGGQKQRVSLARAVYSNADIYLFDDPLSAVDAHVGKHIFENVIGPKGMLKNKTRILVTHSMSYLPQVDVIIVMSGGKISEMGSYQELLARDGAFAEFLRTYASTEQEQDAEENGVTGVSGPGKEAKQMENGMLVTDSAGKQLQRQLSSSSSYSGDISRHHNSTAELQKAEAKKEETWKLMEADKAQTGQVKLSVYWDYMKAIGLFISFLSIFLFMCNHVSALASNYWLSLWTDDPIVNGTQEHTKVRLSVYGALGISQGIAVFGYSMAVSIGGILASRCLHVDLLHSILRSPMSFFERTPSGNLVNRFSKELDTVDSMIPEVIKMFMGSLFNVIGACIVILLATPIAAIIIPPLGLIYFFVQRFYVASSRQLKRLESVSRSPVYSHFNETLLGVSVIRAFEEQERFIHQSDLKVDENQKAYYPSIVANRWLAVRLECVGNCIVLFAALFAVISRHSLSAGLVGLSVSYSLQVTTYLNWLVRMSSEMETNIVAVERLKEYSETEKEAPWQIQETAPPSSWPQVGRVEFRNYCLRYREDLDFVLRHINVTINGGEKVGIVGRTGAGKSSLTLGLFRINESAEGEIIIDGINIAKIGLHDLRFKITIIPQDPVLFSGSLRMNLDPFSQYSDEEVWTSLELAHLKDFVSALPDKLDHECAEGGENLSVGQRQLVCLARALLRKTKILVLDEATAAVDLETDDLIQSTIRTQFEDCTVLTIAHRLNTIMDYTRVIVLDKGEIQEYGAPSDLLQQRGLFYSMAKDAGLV

| SMILES | IC50 [1] [µM] | IC50 [2] [µM] | inhibition at 2 h, 10 µM (BCRP (ABCG2)) [%] | IC50 [3] [µM] | inhibition (Homo sapiens) [%] | cytotoxicity at 72 h, 10 µM ([4]; H69AR cells overexpressing MRP1, read-out: INH) [%] | GI50 at 72 h [5] [µM] | IC50 [6] [µM] | IC50 [7] [µM] | Activity [4] |
| --- | --- | --- | --- | --- | --- | --- | --- | --- | --- | --- |
| N#Cc1cn(CCc2ccccc2)c2c(N3CCN(CCc4ccccc4)CC3)ncnc12 | 32.5 | 1.02 | < 25 | 1.12 | > 25 | – | – | – | – | – |
| N#Cc1cn(-c2ccccc2)c2c(N3CCN(Cc4ccccc4)CC3)ncnc12 | – | 1.22 | < 25 | 0.866 | > 25 | – | – | – | – | – |
| CCCn1cc(C#N)c2ncnc(N3CCN(CCc4ccccc4)CC3)c21 | 41.9 | 0.543 | < 25 | 0.418 | > 25 | – | – | – | – | – |
| CC(C)n1cc(C#N)c2ncnc(N3CCN(CCc4ccccc4)CC3)c21 | – | 0.821 | < 25 | 1.24 | > 25 | – | – | – | – | – |
| N#Cc1cn(CCCc2ccccc2)c2c(N3CCN(CCc4ccccc4)CC3)ncnc12 | – | 0.956 | < 25 | 0.586 | > 25 | – | – | – | – | – |
| N#Cc1cn(-c2ccccc2)c2c(N3CCN(CCc4ccccc4)CC3)ncnc12 | 6.82 | 0.75 | < 25 | 0.34 | > 25 | 40 | 23.6 | – | – | – |
| N#Cc1c2n(c3c(Nc4ccccc4)ncnc13)CCCC2 | – | 14.2 | > 25 | 9.41 | > 25 | – | – | 7.68 | – | – |
| N#Cc1cn(Cc2ccccc2)c2c(N3CCN(CCc4ccccc4)CC3)ncnc12 | 10.6 | 1 | < 25 | 0.623 | > 25 | – | – | – | – | – |
| N#Cc1cn(Cc2ccccc2)c2c(N3CCN(Cc4ccccc4)CC3)ncnc12 | – | 2.77 | < 25 | 0.876 | > 25 | – | – | – | – | – |
| Cn1cc(C#N)c2ncnc(N3CCN(CCc4ccccc4)CC3)c21 | – | 0.714 | < 25 | 0.7 | > 25 | – | – | – | – | – |
| N#Cc1c2n(c3c(N4CCN(C(c5ccccc5)c5ccccc5)CC4)ncnc13)CCCC2 | – | 1.62 | > 25 | 1.07 | > 25 | – | – | 14.3 | – | – |
| CCn1cc(C#N)c2ncnc(N3CCN(CCc4ccccc4)CC3)c21 | – | 1.06 | < 25 | 0.789 | > 25 | – | – | – | – | – |
| N#Cc1c2n(c3c(N4CCN(c5ccccc5)CC4)ncnc13)CCCCC2 | – | – | > 25 | 15.1 | > 25 | – | – | – | 8.98 | – |
| N#Cc1c2n(c3c(NCc4ccccc4)ncnc13)CCCC2 | – | 14.2 | > 25 | 8.8 | > 25 | – | – | 15.8 | – | – |
| N#Cc1c2n(c3c(N4CCN(CCc5ccccc5)CC4)ncnc13)CCCC2 | 18.8 | 0.37 | > 25 | 0.197 | > 25 | – | 39.9 | 8.19 | – | Non-toxic |
| N#Cc1cn(CCCc2ccccc2)c2c(N3CCN(Cc4ccccc4)CC3)ncnc12 | – | 3.15 | < 25 | 2.36 | > 25 | – | – | – | – | – |
| CN1CCN(c2ncnc3c(C#N)c4n(c23)CCCC4)CC1 | – | 5.06 | > 25 | 2.87 | > 25 | – | – | 4.25 | – | – |
| N#Cc1c2n(c3c(NCCc4ccccc4)ncnc13)CCCC2 | – | 8.37 | > 25 | 4.98 | > 25 | – | – | – | – | – |
| N#Cc1c2n(c3c(N4CCN(C(c5ccccc5)c5ccccc5)CC4)ncnc13)CCCCC2 | 28.6 | – | > 25 | 1.01 | > 25 | – | – | 8.71 | 1.95 | – |
| N#Cc1c2n(c3c(N4CCN(CCc5ccccc5)CC4)ncnc13)CCCCC2 | 19.2 | – | > 25 | 0.643 | > 25 | – | 79.8 | 9.94 | 0.833 | Non-toxic |
| N#Cc1c2n(c3c(N4CCN(c5ccccc5)CC4)ncnc13)CCCC2 | – | 2.56 | > 25 | 2.9 | > 25 | – | – | 5.91 | – | – |
| N#Cc1c2n(c3c(N4CCN(Cc5ccccc5)CC4)ncnc13)CCCC2 | 32.3 | 0.671 | > 25 | 0.636 | > 25 | – | – | 8.24 | – | – |
| N#Cc1cn(CCc2ccccc2)c2c(N3CCN(Cc4ccccc4)CC3)ncnc12 | – | 0.91 | < 25 | 0.983 | > 25 | – | – | – | – | – |
